From PubChem
This excerpt belongs to a sample that is enriched for hits.
S1P3 antagonist: blocks the human S1P3 receptor. Q99500. CHO S1P3 NFAT-BLA reporter, FRET fluorescence, antagonist mode. inhibition, % at 4.98 µM. hit rate 0.27% among 170,000. AID 485;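 active = inhibition above the plate cutoff, the mean inhibition of test wells on that plate plus 3 SD, cut at about 28% in these data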;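 note: cells challenged with S1P at its EC80 of 0.8 µM; blue over green emission ratio from cleaved BLA substrate after 4 h stimulation; 0% = S1P-stimulated wells and 100% = unstimulated DMSO-only wells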
S1P4 antag: blocks the human S1P4 receptor. O95977. S1P4-expressing cells, antagonist mode, reporter read-out. inhibition, % at 4.98 µM. hit rate 0.26% among 220,000. AID 1510; in the data active = inhibition above about 29%;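 note: 0% = wells stimulated with agonist and 100% = vehicle wells without agonist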
Target sequence (O95977 whole entry, looked up): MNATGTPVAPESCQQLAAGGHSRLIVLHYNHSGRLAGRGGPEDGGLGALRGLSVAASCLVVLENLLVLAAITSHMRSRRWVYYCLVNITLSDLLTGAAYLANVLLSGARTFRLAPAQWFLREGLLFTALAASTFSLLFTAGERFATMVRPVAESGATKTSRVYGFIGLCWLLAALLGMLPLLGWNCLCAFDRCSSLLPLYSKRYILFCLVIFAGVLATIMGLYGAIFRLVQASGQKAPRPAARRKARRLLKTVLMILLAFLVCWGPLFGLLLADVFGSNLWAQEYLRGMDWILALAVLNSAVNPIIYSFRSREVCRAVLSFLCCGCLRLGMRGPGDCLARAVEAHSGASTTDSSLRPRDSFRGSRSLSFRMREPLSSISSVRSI
S1P4 ag: agonists of human S1P4 receptor | hit rate 0.35% among 220,000 | S1P4-expressing cell line, agonist reporter assay | activation, % at 4.98 µM | AID 1509 | O95977; in the data active = activation above about 11%;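 note: 0% = DMSO vehicle and 100% = reference agonist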
L major viab: inhibitors of Leishmania major promastigote growth; Leishmania major promastigotes, resazurin fluorescence viability; hit rate 9% among 200,000; inhibition, % at 10 µM; in the data active = inhibition above about 50%;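 note: promastigotes grown with compound for 44 hours at 28 °C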
Mdm2 ligase inh: blocks human Mdm2 ubiquitin ligase activity; Q00987; cell-based MDM2 ubiquitination luciferase reporter, 2 h; 0 = plate control, 100 = twice control, blank-subtracted; signal enhancement, % at 5 µM; hit rate 0.11% among 210,000; AID 1230;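 active = signal enhancement of 30% or more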;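 note: luminescence tracks abundance of the self-degrading MDM2-luciferase fusion protein; higher signal means inhibition of MDM2 E3 ligase activity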
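system = mammalian cells stably expressing self-ubiquitinating, self-degrading MDM2 E3–luciferase fusion | quantity = 2000 cells per well seeded | incubation = 4 h cell settling then 2 h compound exposure, 37 °C | signal = SteadyLite luminescence, 15 min reagent step | benchmarks = plate control and blank wells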
* hit, by the source's call; nt = no result shown.

SMILES	S1P3 antagonist	S1P4 antag	S1P4 ag	L major viab	Mdm2 ligase inh
COC(c1ccccc1)c1nnc(CCC(=O)N(C)Cc2cccc(-n3cccn3)c2)o1 (stereo unspecified)	-18	6	-2	1	-12
CCC(=O)Nc1ccc(C(=O)OCc2ccc(Cl)c(Cl)c2)cc1	-1	-20	1	65*	-9
NC(=S)N/N=C/c1ccc(-c2cc(Cl)c(Cl)cc2Cl)o1	1	5	1	78*	-1
O=S(=O)(Cc1ccc(Cl)cc1)c1ncc(CO)n1Cc1ccccc1	-11	-8	0	-4	-2
CCOc1ccc(CN(C)CC(=O)Nc2ccc(N3CCOCC3)cc2)cc1OC	3	-16	2	-4	-5
O=C(CNC(=O)c1ccccc1Cl)N/N=C/c1ccc([N+](=O)[O-])s1	-8	-14	0	99*	-15
O=C(O)COCC(=O)Nc1ccc(-n2cnnn2)cc1	3	-6	1	-8	-4
CC(C)c1ccc(/C=N/NC(=O)c2cccc(Cl)c2)cc1	16	2	1	0	-4
Cc1cc(=O)oc2cc(OCc3ccc(C(=O)N4CCN(c5ccccc5)CC4)cc3)ccc12	2	-4	0	65*	6
O=C(C1=C[C@H](C2CCCCC2)C[C@H](OCc2ccc(CO)cc2)O1)N1CCN(Cc2ccc3c(c2)OCO3)CC1	-19	19	-1	68*	nt
O=C(CN1C2=NCCCN2c2ccccc21)c1cccc(Br)c1	3	3	-2	94*	-1
COc1ccccc1NC(=S)N(Cc1ccccc1)Cc1cccnc1	-13	-20	-1	33	-3
Cc1ccc(SC(c2ccccc2)C(Cn2cncn2)C(=O)c2ccccc2)cc1 (stereo unspecified)	nt	-8	2	0	2
Fc1ccc(/C=N/Nc2nc3ccccc3[nH]2)cc1F	0	4	2	90*	-33
CCOC(=O)N1CCC(N2CCN(S(=O)(=O)CC)CC2)CC1	-3	-17	3	94*	14
COc1ccc(C2=C(Nc3ccc(C)cc3)c3ccccc3C2=O)cc1	-14	-10	-1	64*	-14
COc1ccc(-n2c(=S)[nH]c3cc(C(=O)NC4CCCCC4)ccc3c2=O)c(OC)c1	-27	2	0	-6	6
O=C(Nc1ccc(OCC(F)(F)C(F)F)c(C(F)(F)F)c1)c1ccccc1	nt	-7	0	2	nt
CC(CCc1ccccc1)NC(=O)/C=C/c1ccc(Cl)cc1 (stereo unspecified)	11	2	0	52*	-5
c1ccc2c(c1)OCCOCCOCCOCCOCCOc1ccccc1OCCOCCOCCO2	-1	3	1	100*	-2
CC1(C)CC(=O)c2sc(NC(=O)c3ccc4ncsc4c3)nc2C1	nt	4	-2	2	-11
O=C(Nc1ccc(F)cc1F)c1c(C(F)(F)F)ccnc1Oc1cccc(C(F)(F)F)c1	19	11	-1	nt	-10
COc1ccc(/C=C2\SC(N3CCc4ccccc4C3)=NC2=O)cc1	10	-11	-2	0	-7
CCOC(=O)C1(Cc2cccc(OC)c2)CCN(Cc2ccc(OC)c(OC)c2)CC1	3	-15	-2	91*	-16
CCCCNC(=O)C1CCN(Cc2ccc(OCc3ccccc3)cc2)CC1	nt	-9	-1	82*	nt
SMILES	S1P3 antagonist	S1P4 antag	S1P4 ag	L major viab	Mdm2 ligase inh
COc1ccc(NC(=O)c2c(NC(=O)CNCc3ccco3)sc3c2CCC3)c(OC)c1	70*	-55	2	25	-21
Cc1ccc(C)c(Nc2c([N+](=O)[O-])cc(C(=O)N3CC(=O)Nc4ccccc43)cc2[N+](=O)[O-])c1	nt	5	0	96*	-7
O=C(CNc1cc(S(=O)(=O)N2CCOCC2)ccc1N1CCCC1)N1CCc2ccccc21	-5	-5	-2	27	-6
COc1ccc([N+](=O)[O-])c(OC)c1C(=O)NC(=O)Nc1c(F)cc(F)cc1F	-16	3	2	nt	-15
COCCNc1nc(-c2ccccc2)nc2ccccc12	-5	-22	0	84*	-20
COc1ncccc1-c1nnn(-c2ccc(F)cc2)n1	-11	1	1	-1	nt
CC1=C(/C=C/C(C)=N\NC(=O)c2ccncc2)C(C)(C)CCC1	-16	-7	-2	81*	-2
O=C(c1cc(Cl)ccc1[N+](=O)[O-])n1cnc2ccccc21	1	6	-1	55*	-6
COc1ccc2oc(C(=O)c3ccccc3)c(NC(=O)CN3CCN(C)CC3)c2c1	-24	7	-1	98*	-19
CCOP(=O)(OCC)c1nc(-c2ccc(C)cc2)oc1NCc1ccccc1	5	-12	0	79*	0
C=CCSc1nnc(NC(=O)c2cccc(S(=O)(=O)N(C)c3ccccc3)c2)s1	-1	12	0	63*	-9
Cc1cc(C)c[n+](-c2[nH]c(=O)sc2/C=N/N=C(\N)[S-])c1	-4	-4	1	-11	-13
COc1ccc(CCN(C(=O)c2cccc(F)c2)C2CC(=O)N(c3ccccc3)C2=O)cc1 (stereo unspecified)	-11	-6	4	-2	-9
COc1ccc(-c2cc(C(F)F)n3ncc(C(=O)N4CCN(C)CC4)c3n2)cc1	nt	-18	1	98*	0
CC(CCc1ccccc1)NC(=O)CNC(=S)N(Cc1cccs1)C1CCCC1 (stereo unspecified)	3	11	0	51*	-7
Cc1cc(Nc2ccccc2)nc(NCc2ccccc2)n1	23	-7	2	100*	-19
CCc1cc[n+](C2=C([O-])c3ccccc3C(=O)/C2=N\S(=O)(=O)c2cccs2)cc1	2	-1	1	99*	-14
O=c1c(Cl)c(N2CCN(c3ccc(F)cc3)CC2)cnn1C12CC3CC(CC(C3)C1)C2	-12	-9	-1	62*	-42
CN(C)Cc1c(O)ccc2ccccc12	-18	2	2	nt	-9
Cc1c(Cl)cccc1NC(=O)C1Cc2ccccc2CN1C(=O)c1ccccc1 (stereo unspecified)	0	-24	1	4	-14
Cc1ccc(NC(=S)N(CCCN2CCCC2)Cc2cccn2Cc2ccc(Cl)cc2)cc1C	14	6	-1	101*	-9
CN(Cc1ccccc1NCC(=O)Nc1ccccc1C#N)C1CCCCC1	-3	3	0	39	-14
CN1C/C(=C/c2ccsc2)C(=O)/C(=C/c2ccsc2)C1	6	12	-2	100*	5
CCCn1c(C)cc(C(=O)COc2ccc(S(=O)(=O)N(CC)CC)cc2[N+](=O)[O-])c1C	-10	-20	1	84*	-10
CCCN1CC(O)=C(C#N)C1=O	-71	12	-1	-5	-6
